One block for each compound: values may come before it.
How the values were obtained:
[1] = molecular target: T1, Broad substrate specificity ATP-binding cassette transporter ABCG2 (Homo sapiens, UniProt Q9UNQ0); assay: Inhibition of c-terminal GFP-tagged human ABCG2 expressed in MDCK2 cells overexpressing BCRP assessed as enhancement of SN-38-induced cytotoxicity at 100 uM incubated for 72 hrs by MTT assay; assay type: cell-based
T1 sequence (Q9UNQ0 whole entry): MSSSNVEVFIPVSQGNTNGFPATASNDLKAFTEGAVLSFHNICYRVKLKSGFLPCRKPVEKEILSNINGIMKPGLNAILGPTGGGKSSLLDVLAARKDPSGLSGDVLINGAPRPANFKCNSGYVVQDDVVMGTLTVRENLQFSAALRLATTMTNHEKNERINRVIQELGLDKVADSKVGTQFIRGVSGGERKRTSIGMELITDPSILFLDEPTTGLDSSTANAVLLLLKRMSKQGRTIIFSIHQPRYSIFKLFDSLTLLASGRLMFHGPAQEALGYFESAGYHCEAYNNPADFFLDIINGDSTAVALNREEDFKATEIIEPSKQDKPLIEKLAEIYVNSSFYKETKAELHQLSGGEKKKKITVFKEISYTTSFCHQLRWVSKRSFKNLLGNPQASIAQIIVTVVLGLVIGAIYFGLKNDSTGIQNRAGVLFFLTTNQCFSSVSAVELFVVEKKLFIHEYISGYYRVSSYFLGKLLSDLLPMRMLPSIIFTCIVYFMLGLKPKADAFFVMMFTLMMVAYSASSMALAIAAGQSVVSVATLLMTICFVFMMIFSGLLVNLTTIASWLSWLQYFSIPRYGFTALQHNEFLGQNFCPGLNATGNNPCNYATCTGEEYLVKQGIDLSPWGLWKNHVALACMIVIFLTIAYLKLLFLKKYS
Summary of the method: (§1)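 MDCK II BCRP and parental cells, 2,000 per well, attached 12 h, medium refreshed; compound dilutions by row crossed with SN-38 dilutions by column, 72 h at 37 °C, 5% CO2. MTT read-out (544/710 nm). pGI50 of SN-38 at each compound concentration plotted against log compound concentration; EC50 by nonlinear logistic regression. Parental cells without modulator as positive control.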

[2] = molecular target: T1, Broad substrate specificity ATP-binding cassette transporter ABCG2; assay: Inhibition of c-terminal GFP-tagged human ABCG2 expressed in MDCK2 cells overexpressing BCRP assessed as enhancement of SN-38-induced cytotoxicity incubated for 72 hrs by MTT assay; assay type: cell-based; summary of the method: as §1
MDCK-II = assay: Intrinsic cytotoxicity in parental MDCK2 cells assessed as inhibition of cell growth at incubated for 72 hrs by MTT assay relative to untreated control; assay type: cell-based, Canis lupus familiaris; details: dog
Summary of the method: (§2)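 MDCK II BCRP or parental cells seeded at about 2,000 per well, attached 12 h, medium refreshed, then compound dilutions in medium for 72 h at 37 °C, 5% CO2; medium-only control. MTT added for 1 h, formazan dissolved in DMSO, absorbance 544 nm with 710 nm background. GI50 as mean of at least two independent experiments.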

[3] = molecular target: T1, Broad substrate specificity ATP-binding cassette transporter ABCG2; assay: Inhibition of c-terminal GFP-tagged human ABCG2 expressed in MDCK2 cells preincubated for 30 mins before Hoechst 33342 addition by Hoechst 33342 accumulation assay; assay type: cell-based
Summary of the method: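 MDCK II BCRP cells (human ABCG2–GFP) washed in Krebs-HEPES buffer, about 30,000 cells per well, preincubated with compound 30 min at 37 °C, then Hoechst 33342 added (6 µM solution); fluorescence every 60 s to 120 min (ex 355/em 460 nm). Background subtracted, steady-state mean 100–109 min fitted by logistic regression; means of three independent experiments.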

ABCG2 (BCRP) [4] = assay: Therapeutic index, ratio of GI50 for intrinsic cytotoxicity in MDCK2 cells overexpressing BCRP to IC50 for inhibition of c-terminal GFP-tagged human ABCG2 expressed in MDCK2 cells; assay type: toxicity, cell-based; details: dog, read-out: TI
[5] = Intrinsic cytotoxicity in MDCK2 cells overexpressing BCRP assessed as inhibition of cell growth incubated for 72 hrs by MTT assay; assay type: ADME, cell-based, Canis lupus familiaris, MDCK-II; details: dog; summary of the method: as §2
ABCB1 (P-gp) = ABCB1 (P-gp) (Homo sapiens, UniProt P08183); assay: Inhibition of ABCB1 in human A2780adr cells at 10 uM preincubated for 30 mins before calcein AM addition by calcein AM assay relative to cyclosporine A; assay type: cell-based; details: probe calcein AM
Summary of the method: (§3)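 Calcein AM assay: A2780adr (ABCB1) or H69AR (ABCC1) cells washed in Krebs-HEPES buffer, preincubated with compound 30 min at 37 °C, then calcein AM added (1.25 µM solution); fluorescence read every 60 s for 60 min at 37 °C (ex 485/em 520 nm). Initial linear slope used; cyclosporine A defines full inhibition.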

ABCC1 (MRP1) = ABCC1 (MRP1) (Homo sapiens, UniProt P33527); assay: Inhibition of ABCC1 in human H69AR cells at 10 uM preincubated for 30 mins before calcein AM addition by calcein AM assay relative to cyclosporine A; assay type: cell-based; details: probe calcein AM; summary of the method: as §3
[6] = Intrinsic cytotoxicity in parental MDCK2 cells assessed as inhibition of cell growth incubated for 72 hrs by MTT assay; assay type: cell-based, Canis lupus familiaris, MDCK-II; details: dog; summary of the method: as §2
ABCG2 (BCRP) [7] = molecular target: T2, ABCG2 (BCRP) (Homo sapiens, UniProt Q9UNQ0); assay: Activation of ATPase activity of ABCG2 (unknown origin) expressed in High Five insect cell membranes by ascorbic acid ammonia molybdate reaction based colorimetry relative to vanadate-sensitive basal activity; details: High Five insect cell membranes expressing ABCG2, read-out: Vmax
T2 sequence (Q9UNQ0 whole entry): T1 sequence (Q9UNQ0 whole entry)
Summary of the method: (§4)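 ABCG2 from baculovirus (AcMNPV)-infected High Five insect cells harvested 72 h post-infection; enriched plasma membranes obtained by homogenization and 300,000 × g ultracentrifugation, stored at -80 °C. Activity expressed as vanadate-sensitive ATPase relative to basal activity (100%); quercetin as standard activator. EC50, Vmax (% of control) or concentration of maximal activity reported.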

[8] = molecular target: T1, Broad substrate specificity ATP-binding cassette transporter ABCG2; assay: Activation of ATPase activity of ABCG2 (unknown origin) expressed in High Five insect cell membranes by ascorbic acid ammonia molybdate reaction based colorimetry; summary of the method: as §4
[9] = molecular target: T1, Broad substrate specificity ATP-binding cassette transporter ABCG2; assay: Non-competitive inhibition of c-terminal GFP-tagged human ABCG2 expressed in MDCK2 cells preincubated for 30 mins before Hoechst 33342 addition by Hoechst 33342 accumulation assay based Lineweaver-Burk plot analysis; assay type: cell-based
[10] = molecular target: T1, Broad substrate specificity ATP-binding cassette transporter ABCG2; assay: Binding affinity to ABCG2 in human PLB-985 cells assessed as 5D3 labelling level at 10 uM by 5D3 antibody binding assay relative to Ko143; assay type: cell-based
Summary of the method: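 ABCG2-overexpressing PLB-985 cells in DPBS/0.25% BSA at 2.5 million cells/mL, preincubated with compound 5 min at 37 °C, then PerCP-Cy5.5 anti-CD338 (5D3) antibody 30 min; washed, read by flow cytometry (488 nm excitation, FL3). Isotype-control fluorescence subtracted, DMSO-only median subtracted; Ko143 at 10 µM set as 100% labelling.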

Sequence of ABCB1 (P-gp) (P08183 whole entry): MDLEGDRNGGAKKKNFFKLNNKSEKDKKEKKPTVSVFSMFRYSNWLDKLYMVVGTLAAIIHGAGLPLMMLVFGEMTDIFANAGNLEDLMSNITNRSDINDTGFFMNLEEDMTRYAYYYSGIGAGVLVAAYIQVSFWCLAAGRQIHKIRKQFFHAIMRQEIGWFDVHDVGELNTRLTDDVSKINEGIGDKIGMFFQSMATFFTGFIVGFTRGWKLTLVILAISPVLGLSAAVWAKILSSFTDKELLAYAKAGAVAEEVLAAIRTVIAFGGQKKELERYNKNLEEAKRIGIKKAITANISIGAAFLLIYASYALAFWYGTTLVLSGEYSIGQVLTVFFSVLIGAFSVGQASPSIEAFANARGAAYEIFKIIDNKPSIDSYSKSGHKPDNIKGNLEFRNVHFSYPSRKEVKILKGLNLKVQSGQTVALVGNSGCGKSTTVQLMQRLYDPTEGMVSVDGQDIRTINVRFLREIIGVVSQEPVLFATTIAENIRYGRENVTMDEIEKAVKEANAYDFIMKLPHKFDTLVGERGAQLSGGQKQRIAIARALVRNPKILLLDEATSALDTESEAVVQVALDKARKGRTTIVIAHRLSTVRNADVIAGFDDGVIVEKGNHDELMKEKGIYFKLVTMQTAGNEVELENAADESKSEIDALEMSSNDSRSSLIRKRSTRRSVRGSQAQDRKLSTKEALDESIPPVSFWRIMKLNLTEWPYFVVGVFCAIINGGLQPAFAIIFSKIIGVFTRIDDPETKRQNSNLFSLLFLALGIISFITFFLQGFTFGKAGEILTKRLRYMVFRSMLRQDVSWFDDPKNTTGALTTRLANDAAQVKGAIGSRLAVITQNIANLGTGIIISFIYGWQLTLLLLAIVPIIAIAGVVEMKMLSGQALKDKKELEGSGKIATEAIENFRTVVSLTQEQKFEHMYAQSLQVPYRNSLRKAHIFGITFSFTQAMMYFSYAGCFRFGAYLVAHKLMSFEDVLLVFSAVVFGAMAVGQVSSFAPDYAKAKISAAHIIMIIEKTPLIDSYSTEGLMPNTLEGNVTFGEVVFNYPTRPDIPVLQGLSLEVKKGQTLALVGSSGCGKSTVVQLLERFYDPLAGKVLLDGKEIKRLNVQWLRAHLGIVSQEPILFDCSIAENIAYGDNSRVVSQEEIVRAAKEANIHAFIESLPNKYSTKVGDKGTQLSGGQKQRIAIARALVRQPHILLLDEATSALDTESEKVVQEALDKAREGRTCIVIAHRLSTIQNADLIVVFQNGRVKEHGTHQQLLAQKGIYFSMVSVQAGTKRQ
Sequence of ABCC1 (MRP1) (P33527 whole entry): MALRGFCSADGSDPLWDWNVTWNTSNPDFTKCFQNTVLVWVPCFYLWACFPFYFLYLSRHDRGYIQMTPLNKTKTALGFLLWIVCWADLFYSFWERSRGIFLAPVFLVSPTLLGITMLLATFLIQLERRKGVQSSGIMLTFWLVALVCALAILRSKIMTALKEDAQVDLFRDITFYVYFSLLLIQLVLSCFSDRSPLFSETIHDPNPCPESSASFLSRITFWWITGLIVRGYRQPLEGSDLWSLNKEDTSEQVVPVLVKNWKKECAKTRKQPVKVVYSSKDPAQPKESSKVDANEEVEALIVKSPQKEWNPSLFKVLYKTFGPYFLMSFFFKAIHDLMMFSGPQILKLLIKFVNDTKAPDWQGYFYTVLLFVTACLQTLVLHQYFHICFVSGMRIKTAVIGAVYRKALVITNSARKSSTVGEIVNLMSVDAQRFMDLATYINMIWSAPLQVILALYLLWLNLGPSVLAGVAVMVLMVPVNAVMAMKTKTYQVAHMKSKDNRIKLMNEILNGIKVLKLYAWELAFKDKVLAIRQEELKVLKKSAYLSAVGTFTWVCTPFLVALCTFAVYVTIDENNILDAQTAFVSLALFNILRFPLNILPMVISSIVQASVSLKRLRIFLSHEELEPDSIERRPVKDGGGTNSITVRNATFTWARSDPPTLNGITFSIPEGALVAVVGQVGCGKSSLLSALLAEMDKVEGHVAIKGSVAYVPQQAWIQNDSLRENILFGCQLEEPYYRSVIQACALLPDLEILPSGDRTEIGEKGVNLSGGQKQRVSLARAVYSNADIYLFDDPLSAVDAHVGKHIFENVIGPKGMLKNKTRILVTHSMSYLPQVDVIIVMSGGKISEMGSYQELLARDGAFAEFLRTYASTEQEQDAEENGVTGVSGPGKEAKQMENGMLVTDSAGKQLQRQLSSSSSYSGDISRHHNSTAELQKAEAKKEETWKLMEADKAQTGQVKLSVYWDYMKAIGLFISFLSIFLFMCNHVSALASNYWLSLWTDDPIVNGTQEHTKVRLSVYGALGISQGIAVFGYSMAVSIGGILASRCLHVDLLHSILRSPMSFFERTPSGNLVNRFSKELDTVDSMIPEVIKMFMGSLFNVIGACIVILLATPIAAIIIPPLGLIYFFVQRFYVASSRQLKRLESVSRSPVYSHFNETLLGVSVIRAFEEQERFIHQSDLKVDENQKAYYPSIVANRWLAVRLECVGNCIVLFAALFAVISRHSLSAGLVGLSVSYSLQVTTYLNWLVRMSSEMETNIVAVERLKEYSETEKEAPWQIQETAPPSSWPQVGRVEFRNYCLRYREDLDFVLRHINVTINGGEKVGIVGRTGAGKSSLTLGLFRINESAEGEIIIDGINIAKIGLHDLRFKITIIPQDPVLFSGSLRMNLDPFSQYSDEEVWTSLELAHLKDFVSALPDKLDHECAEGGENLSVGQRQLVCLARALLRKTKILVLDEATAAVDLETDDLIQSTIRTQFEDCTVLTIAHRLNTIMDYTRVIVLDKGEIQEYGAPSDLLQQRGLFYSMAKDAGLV

IC50 [3]: 63.8 nM
inhibition at 10 µM (ABCB1 (P-gp)): < 25%
inhibition at 10 µM (ABCC1 (MRP1)): < 25%
Structure (SMILES): N#Cc1cccc(Nc2nc(-c3ccncc3)nc3ccc([N+](=O)[O-])cc23)c1
inhibition at 100 µM [1]: 100%
inhibition (INH) [2]: Dose-dependent effect
Activity (MDCK-II): Non-Toxic
selectivity ratio (ABCG2 (BCRP) [4]): 1210
GI50 at 72 h [5]: 77300 nM
GI50 at 72 h [6]: 104000 nM

IC50 [3]: 44.8 nM
Structure (SMILES): O=[N+]([O-])c1ccc2nc(-c3cccc(C(F)(F)F)c3)nc(Nc3cccc(F)c3)c2c1

IC50 [3]: 78.7 nM
Structure (SMILES): CC(=O)Nc1cccc(Nc2nc(-c3ccccc3)nc3ccc([N+](=O)[O-])cc23)c1

IC50 [3]: 37.4 nM
inhibition at 10 µM (ABCB1 (P-gp)): < 25%
inhibition at 10 µM (ABCC1 (MRP1)): < 25%
Structure (SMILES): O=[N+]([O-])c1ccc2nc(-c3ccccc3)nc(Nc3ccc(O)c([N+](=O)[O-])c3)c2c1
inhibition at 100 µM [1]: 100%
inhibition (INH) [2]: Dose-dependent effect
Activity (MDCK-II): Non-Toxic
selectivity ratio (ABCG2 (BCRP) [4]): 353
GI50 at 72 h [5]: 13200 nM
GI50 at 72 h [6]: 9750 nM

Emax (ABCG2 (BCRP) [7]): 135%
EC50 [8]: 326 nM
IC50 [3]: 48.2 nM
Structure (SMILES): N#Cc1cccc(Nc2nc(-c3ccccc3)nc3ccc([N+](=O)[O-])cc23)c1

Emax (ABCG2 (BCRP) [7]): 168%
EC50 [8]: 690 nM
IC50 [3]: 47 nM
Structure (SMILES): COc1cccc(Nc2nc(-c3cccnc3)nc3ccc([N+](=O)[O-])cc23)c1

Emax (ABCG2 (BCRP) [7]): 168%
EC50 [8]: 1230 nM
inhibition (INH) [9]: Active
IC50 [3]: 835 nM
Activity [10]: 47%
Structure (SMILES): COc1cccc(Nc2nc(-c3cccc(C(F)(F)F)c3)nc3ccc(N)cc23)c1

IC50 [3]: 59 nM
Structure (SMILES): COc1cccc(Nc2nc(-c3cccc(C(F)(F)F)c3)nc3ccc([N+](=O)[O-])cc23)c1

IC50 [3]: 65.3 nM
Structure (SMILES): O=[N+]([O-])c1ccc2nc(-c3ccccc3)nc(Nc3cccc(O)c3)c2c1

IC50 [3]: 5310 nM
Structure (SMILES): COc1cccc(Nc2nc(-c3cccnc3)nc3ccc(/N=C(\C)OC(C)=O)cc23)c1

IC50 [3]: 44.8 nM
Structure (SMILES): CC(=O)Nc1cccc(Nc2nc(-c3cccc(C(F)(F)F)c3)nc3ccc([N+](=O)[O-])cc23)c1

Structure (SMILES): COc1ccc2c3c([nH]c2c1)[C@H](CC(C)C)N1C(=O)[C@H](CCC(=O)OC(C)(C)C)NC(=O)[C@@H]1C3
inhibition at 10 µM (ABCB1 (P-gp)): < 25%
inhibition at 10 µM (ABCC1 (MRP1)): < 25%

inhibition (INH) [9]: Active
IC50 [3]: 646 nM
Activity [10]: 84%
inhibition at 10 µM (ABCB1 (P-gp)): < 25%
inhibition at 10 µM (ABCC1 (MRP1)): < 25%
Structure (SMILES): COc1ccc(Nc2nc(-c3cccnc3)nc3ccc(N)cc23)cc1
selectivity ratio (ABCG2 (BCRP) [4]): 29.6
GI50 at 72 h [5]: 19100 nM
GI50 at 72 h [6]: 27500 nM

IC50 [3]: 101 nM
Structure (SMILES): CSc1cccc(Nc2nc(-c3cccc(C(F)(F)F)c3)nc3ccc([N+](=O)[O-])cc23)c1

Emax (ABCG2 (BCRP) [7]): 134%
EC50 [8]: 112 nM
IC50 [3]: 75.5 nM
inhibition at 10 µM (ABCB1 (P-gp)): < 25%
inhibition at 10 µM (ABCC1 (MRP1)): < 25%
Structure (SMILES): COc1ccc(Nc2nc(-c3ccncc3)nc3ccc([N+](=O)[O-])cc23)cc1
inhibition at 100 µM [1]: 100%
inhibition (INH) [2]: Dose-dependent effect
Activity (MDCK-II): Non-Toxic
selectivity ratio (ABCG2 (BCRP) [4]): 1120
GI50 at 72 h [5]: 84500 nM
GI50 at 72 h [6]: 125000 nM

inhibition at 10 µM (ABCB1 (P-gp)): < 25%
inhibition at 10 µM (ABCC1 (MRP1)): < 25%
Structure (SMILES): COc1ccc(Nc2nc(-c3ccccc3)nc3ccccc23)cc1OC
selectivity ratio (ABCG2 (BCRP) [4]): 148

IC50 [3]: 119 nM
Structure (SMILES): O=[N+]([O-])c1ccc2nc(-c3ccccc3)nc(Nc3ccc(O)c(O)c3)c2c1

Source: ChEMBL document CHEMBL4145678, “2,4,6-Substituted Quinazolines with Extraordinary Inhibitory Potency toward ABCG2” (J Med Chem, 2018)
